Assays:
Type in all cases: functional
[1] = tested on: Mustela putorius furo; assay: The compound was evaluated for the percentage increase in the emetic latency period to first emetic episode against cisplatin induced emesis in ferret (intravenous administration)
How it was run: (§1)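 Ferrets receive the test agent iv as a pretreatment before the cisplatin challenge; the table footnotes give 30 min and 60 min pretreatment times. Each dose uses 3–10 animals, with at least three doses per agent.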

[2] = tested on: Mustela putorius furo; assay: Ratio of number of animals protected to the number of tested against cisplatin-induced emesis in ferret upon intravenous administration; 0/3; how it was run: as §1
[3] = tested on: Mustela putorius furo; assay: The compound was evaluated for the percentage reduction in the emetic episodes against cisplatin induced emesis in ferret (intravenous administration); how it was run: as §1
[4] = tested on: Mustela putorius furo; assay: Antiemetic potency was tested against cisplatin-induced emetic latency period in ferret after oral administration
How it was run: (§2)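 Ferret cisplatin-emesis model, iv or po pretreatment 30 or 60 min before cisplatin. Emetic latency read-out given as ED100, the dose raising emetic latency 100% over the control period. Based on 3–10 animals per dose, at least three per compound.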

[5] = tested on: Mustela putorius furo; assay: Antiemetic potency was tested against cisplatin-induced emetic episodes in ferret after oral administration
How it was run: (§3)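 Ferret cisplatin-emesis model. Drug given iv or po, 30 or 60 min before cisplatin. Emetic episodes counted and ED50 derived from 3–10 animals per dose, at least three per compound. Control emetic episode means were reported.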

[6] = tested on: Mustela putorius furo; assay: Ratio of number of animals protected to the number of tested against cisplatin-induced emesis in ferret upon intravenous administration; 0/5; how it was run: as §1
[7] = tested on: Mustela putorius furo; assay: The compound was evaluated for the percentage reduction in the emetic episodes against cisplatin-induced emesis in ferret (intravenous administration); how it was run: as §1
[8] = tested on: Mustela putorius furo; assay: Ratio of number of animals protected to the number of tested against cisplatin-induced emesis in ferret upon intravenous administration; 0/4; how it was run: as §1
[9] = tested on: Mustela putorius furo; assay: The compound was evaluated for the percentage increase in the emetic latency period to first emetic episode against cisplatin-induced emesis in ferret (intravenous administration); how it was run: as §1
[10] = tested on: Mustela putorius furo; assay: Antiemetic potency against cisplatin-induced emetic latency period in ferret after intravenous administration; how it was run: as §2
[11] = tested on: Mustela putorius furo; assay: The compound was evaluated for the percentage increase in the emetic latency period against cisplatin-induced emesis in ferret (oral administration)
How it was run: (§4)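 Ferrets dosed orally in 0.5% methylcellulose vehicle 60 min before cisplatin and observed for 240 min. Scored for complete protection (protected/tested), mean % reduction in emetic episodes and mean % increase in emetic latency. Non-vomiting animals were assigned 240 min latency. Significance versus vehicle group at p<0.05 or p<0.01.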

[12] = tested on: Mustela putorius furo; assay: Antiemetic potency against cisplatin-induced emetic episodes in ferret after intravenous administration; how it was run: as §3
[13] = tested on: Mustela putorius furo; assay: Ratio of number of animals protected to the number of tested against cisplatin-induced emesis in ferret upon intravenous administration; 2/4; how it was run: as §1
[14] = tested on: Mustela putorius furo; assay: Mean percent increase in emetic episode evaluated by giving RG 12915 (0.003 mg/kg) 60 min prior to cisplatin (orally) in ferret; how it was run: as §4
[15] = tested on: Mustela putorius furo; assay: Mean percent increase in emetic episode evaluated by giving RG 12915 (0.010 mg/kg) 60 min prior to cisplatin (orally) in ferret; how it was run: as §4
[16] = tested on: Mustela putorius furo; assay: Compound was evaluated for Percent protected by giving 0.5% methylcellulose 60 min prior to cisplatin (orally) in ferret; how it was run: as §4
[17] = tested on: Mustela putorius furo; assay: Compound was evaluated for Percent protected by giving RG 12915 (0.003 mg/kg) 60 min prior to cisplatin (orally) in ferret; how it was run: as §4
[18] = tested on: Mustela putorius furo; assay: Compound was evaluated for Percent protected by giving RG 12915 (0.010 mg/kg) 60 min prior to cisplatin (orally) in ferret; how it was run: as §4
[19] = tested on: Mustela putorius furo; assay: Compound was evaluated for Percent protected by giving RG 12915 (0.03 mg/kg) 60 min prior to cisplatin (orally) in ferret; how it was run: as §4
[20] = tested on: Mustela putorius furo; assay: Compound was evaluated for Percent protected by giving RG 12915 (0.1 mg/kg) 60 min prior to cisplatin (orally) in ferret; how it was run: as §4
[21] = tested on: Mustela putorius furo; assay: Compound was evaluated for Percent protected by giving RG 12915 (1.0 mg/kg) 60 min prior to cisplatin (orally) in ferret; how it was run: as §4
[22] = tested on: Mustela putorius furo; assay: Mean percent increase in emetic episode evaluated by giving RG 12915 (0.03 mg/kg) 60 min prior to cisplatin (orally) in ferret; how it was run: as §4
[23] = tested on: Mustela putorius furo; assay: Mean percent increase in emetic episode evaluated by giving RG 12915 (0.1 mg/kg) 60 min prior to cisplatin (orally) in ferret; how it was run: as §4
[24] = tested on: Mustela putorius furo; assay: Mean percent increase in emetic episode evaluated by giving RG 12915 (1.0 mg/kg) 60 min prior to cisplatin (orally) in ferret; how it was run: as §4
[25] = tested on: Mustela putorius furo; assay: Ratio of no. of protected and no. of tested evaluated by giving 0.5% methylcellulose 60 min prior to cisplatin (orally) in ferret; 0/22; how it was run: as §4
[26] = tested on: Mustela putorius furo; assay: Ratio of no. of protected and no. of tested evaluated by giving RG 12915 (0.003 mg/kg) 60 min prior to cisplatin (orally) in ferret; 1/4; how it was run: as §4
[27] = tested on: Mustela putorius furo; assay: Ratio of no. of protected and no. of tested evaluated by giving RG 12915 (0.010 mg/kg) 60 min prior to cisplatin (orally) in ferret; 5/12; how it was run: as §4
[28] = tested on: Mustela putorius furo; assay: Ratio of no. of protected and no. of tested evaluated by giving RG 12915 (0.03 mg/kg) 60 min prior to cisplatin (orally) in ferret; 4/4; how it was run: as §4
[29] = tested on: Mustela putorius furo; assay: Ratio of no. of protected and no. of tested evaluated by giving RG 12915 (0.1 mg/kg) 60 min prior to cisplatin (orally) in ferret; 6/6; how it was run: as §4
[30] = tested on: Mustela putorius furo; assay: Ratio of no. of protected and no. of tested evaluated by giving RG 12915 (1.0 mg/kg) 60 min prior to cisplatin (orally) in ferret; 7/10; how it was run: as §4
[31] = tested on: Mustela putorius furo; assay: Mean percent reduction in emetic episode evaluated by giving RG 12915 (0.003 mg/kg) 60 min prior to cisplatin (orally) in ferret; how it was run: as §4
[32] = tested on: Mustela putorius furo; assay: Mean percent reduction in emetic episode evaluated by giving RG 12915 (0.010 mg/kg) 60 min prior to cisplatin (orally) in ferret; how it was run: as §4
[33] = tested on: Mustela putorius furo; assay: Mean percent reduction in emetic episode evaluated by giving RG 12915 (0.03 mg/kg) 60 min prior to cisplatin (orally) in ferret; how it was run: as §4
[34] = tested on: Mustela putorius furo; assay: Mean percent reduction in emetic episode evaluated by giving RG 12915 (0.1 mg/kg) 60 min prior to cisplatin (orally) in ferret; how it was run: as §4
[35] = tested on: Mustela putorius furo; assay: Mean percent reduction in emetic episode evaluated by giving RG 12915 (1.0 mg/kg) 60 min prior to cisplatin (orally) in ferret; how it was run: as §4

## CN1CCCC1CCNC(=O)c1cc(Cl)cc2c1OC1CCCCC21 (stereo not drawn)
[1]
  Increase: -0.9%
[2]
  Ratio: 0
[3]
  Reduction: -38.1%

## O=C(N[C@H]1CN2CCC1CC2)c1cc(Cl)cc2c1O[C@H]1CCC[C@@H]2C1
[4]
  ED100: 0.408 mg/kg
[5]
  ED50: 0.085 mg/kg

## CCN(CC)CCNC(=O)c1cc(Cl)cc2c1OC1CCCCC21 (stereo not drawn)
[1]
  Increase: 6.5%
[6]
  Ratio: 0
[7]
  Reduction: 2.2%

## O=C(NCCc1c[nH]cn1)c1cc(Cl)cc2c1OC1CCCCC21 (stereo not drawn)
[1]
  Increase: 27.6%
[8]
  Ratio: 0
[3]
  Reduction: 44.4%

## Cn1cccc1CCNC(=O)c1cc(Cl)cc2c1OC1CCCCC21 (stereo not drawn)
[9]
  Increase: 1%
[8]
  Ratio: 0
[3]
  Reduction: 51.7%

## O=C(NC1CN2CCC1CC2)c1cc(Cl)cc2c1OC1CCCC2C1 (stereo not drawn)
[4]
  ED100: 0.022 mg/kg
[5]
  ED50: 0.079 mg/kg

## O=C(NC1CN2CCC1CC2)c1cc(Cl)cc2c1OC1CCCCC21 (stereo not drawn)
[10]
  ED100: 0.011 mg/kg
[11]
  ED100: 0.011 mg/kg
[12]
  ED50: 0.006 mg/kg
[5]
  ED50: 0.005 mg/kg

## O=C(NCCN1CCOCC1)c1cc(Cl)cc2c1OC1CCCCC21 (stereo not drawn)
[1]
  Increase: 110.9%
[13]
  Ratio: 2
[3]
  Reduction: 48.9%

## O=C(N[C@@H]1CN2CCC1CC2)c1cc(Cl)cc2c1O[C@@H]1CCCC[C@H]21
[4]
  ED100: 0.258 mg/kg
[5]
  ED50: 0.041 mg/kg

## O=C(N[C@@H]1CN2CCC1CC2)c1cc(Cl)cc2c1O[C@@H]1CCC[C@H]2C1
[4]
  ED100: 0.29 mg/kg
[5]
  ED50: 0.061 mg/kg

## O=C(N[C@@H]1CN2CCC1CC2)c1cc(Cl)cc2c1O[C@H]1CCCC[C@@H]21
[10]
  ED100: 0.007 mg/kg
[11]
  ED100: 0.005 mg/kg
[12]
  ED50: 0.004 mg/kg
[5]
  ED50: 0.004 mg/kg
[14]
  Increase: 53%
[15]
  Increase: 105%
[16]
  Protected: 0%
[17]
  Protected: 25%
[18]
  Protected: 42%
[19]
  Protected: 100%
[20]
  Protected: 100%
[21]
  Protected: 70%
[22]
  Increase: 195%
[23]
  Increase: 195%
[24]
  Increase: 171%
[25]
  Ratio: 0
[26]
  Ratio: 1
[27]
  Ratio: 5
[28]
  Ratio: 4
[29]
  Ratio: 6
[30]
  Ratio: 7
[31]
  Reduction: 24%
[32]
  Reduction: 57%
[33]
  Reduction: 100%
[34]
  Reduction: 100%
[35]
  Reduction: 90%

## O=C(N[C@H]1CN2CCC1CC2)c1cc(Cl)cc2c1O[C@H]1CCC[C@H]2C1
[4]
  ED100: >1 mg/kg
[5]
  ED50: > 1 mg/kg

## CN1C2CCCC1CC(NC(=O)c1nn(C)c3ccccc13)C2 (stereo not drawn) [GRANISETRON]
[10]
  ED100: 0.082 mg/kg
[4]
  ED100: 0.117 mg/kg

## Cc1nccn1CC1CCc2c(c3ccccc3n2C)C1=O (stereo not drawn) [ONDANSETRON]
[10]
  ED100: 0.015 mg/kg
[4]
  ED100: 0.031 mg/kg
[12]
  ED50: 0.008 mg/kg
[5]
  ED50: 0.28 mg/kg

## O=C(N[C@H]1CN2CCC1CC2)c1cc(Cl)cc2c1O[C@@H]1CCCC[C@H]21
[4]
  ED100: >3 mg/kg
[5]
  ED50: 0.084 mg/kg

## CCN(CC)CCNC(=O)c1cc(Cl)c(N)cc1OC [METOCLOPRAMIDE]
[10]
  ED100: 2.1 mg/kg
[4]
  ED100: >5 mg/kg

## O=C(N[C@H]1CN2CCC1CC2)c1cc(Cl)cc2c1O[C@H]1CCCC[C@@H]21
[4]
  ED100: 0.107 mg/kg
[5]
  ED50: 0.056 mg/kg

## O=C(NC1CN2CCC1CC2)c1cc(Cl)cc2c3c(oc12)CCCC3 (stereo not drawn)
[4]
  ED100: 0.272 mg/kg
[5]
  ED50: 0.033 mg/kg

## O=C(N[C@@H]1CN2CCC1CC2)c1cc(Cl)cc2c1O[C@H]1CCC[C@@H]2C1
[10]
  ED100: 0.006 mg/kg
[4]
  ED100: 0.01 mg/kg
[12]
  ED50: 0.009 mg/kg
[5]
  ED50: 0.007 mg/kg

From ChEMBL document CHEMBL1126263, “Development of high-affinity 5-HT3 receptor antagonists. 2. Two novel tricyclic benzamides” (J Med Chem, 1992)
